Reference: ChEMBL document CHEMBL3232782, “1,2,3,4,8,9,10,11-octahydrobenzo[j]phenanthridine-7,12-diones as new leads against Mycobacterium tuberculosis” (J Med Chem, 2014)
In brackets after ≈: the same amount, converted by molar mass. Activity calls are given as the source filed them. No cut-off for these calls is given here.

What was measured:
[1] = test system: Mycobacterium tuberculosis; assay: Antimycobacterial activity against Mycobacterium tuberculosis H37Rv expressing luciferase assessed as growth inhibition after 6 days by luminometry; format: functional; details: 144 h
In short: (§1)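 Strains carried pSMT1 luxAB reporter plasmid. DMSO stocks 10 mM, serially diluted in 7H9 + 10% FCS, triplicate wells. Filtered bacterial suspension at 50 000 RLU/mL. Luminescence read after 6 days using 1% n-decanal substrate. […] Growth temperatures: M.tb 37 °C; M. avium and M. bovis 39 °C.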

[2] = Cytotoxicity against mouse J774A1 cells assessed as cell viability after 24 hrs by Trypan blue exclusion assay; format: cell-based; details: J774.A1, 24 h
[3] = Selectivity index, ratio of IC50 for mouse J774A1 cells to MIC for Mycobacterium tuberculosis H37Rv expressing luciferase; format: toxicity, cell-based, J774.A1; details: read-out: Selectivity Index
In short: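 SI = IC50/MIC. IC50 came from a neutral red uptake assay on J774 A.1 cells after 24 h exposure in DMEM + 10% FCS, with OD 530 nm. […] Both were from triplicate cultures.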

[4] = test system: Mycobacterium tuberculosis; assay: Antimycobacterial activity against Mycobacterium tuberculosis H37Rv expressing luciferase assessed as growth inhibition at 100 uM preincubated with liver S9 fraction for 15 mins followed by incubation with parasite and measured after 6 days by luminometry; format: functional, organism-based
In short: (§2)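 Compounds (100 μM) were preincubated with NADPH/G-6-P-conditioned liver S9 at 37 °C, 5% CO2 for 15 or 30 min. They were then serially diluted and tested against luminescent H37Rv in 7H9 + 10% FCS. Luminescence was read after 6 days with n-decanal.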

[5] = test system: Mycobacterium tuberculosis; assay: Antimycobacterial activity against Mycobacterium tuberculosis H37Rv expressing luciferase assessed as growth inhibition preincubated with liver S9 fraction for 30 mins followed by incubation with parasite and measured after 6 days by luminometry; format: functional; in short: as §2
[6] = test system: Mycobacterium tuberculosis; assay: Antimycobacterial activity against Mycobacterium tuberculosis Beijing 17919 expressing luciferase assessed as growth inhibition after 6 days by luminometry; format: functional; details: Beijing 17919, 144 h; in short: as §1
[7] = test system: Mycobacterium avium subsp. paratuberculosis; assay: Antimycobacterial activity against Mycobacterium avium subsp. paratuberculosis ATCC 19698 expressing luciferase assessed as growth inhibition after 6 days by luminometry; format: functional; details: ATCC 19698, 144 h; in short: as §1
[8] = Antimycobacterial activity against Mycobacterium avium subsp. avium ATCC 15769 expressing luciferase assessed as growth inhibition after 6 days by luminometry; format: functional; details: ATCC 15769, 144 h; in short: as §1
[9] = Selectivity ratio of IC90 for Mycobacterium ulcerans 1615 to IC90 for Mycobacterium tuberculosis; format: functional
[10] = test system: Mycobacterium tuberculosis; assay: Antimycobacterial activity against Mycobacterium tuberculosis H37Rv expressing luciferase infected in mouse J774A1 cells assessed as inhibition of replication at 0.03 to 0.05 uM measured after 1 to 4 days by luminescence assay; format: functional, organism-based; details: J774.A1
In short: (§3)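 J774 A.1 cells (40 000/well) were infected with H37Rv lux at MOI 0.1 in DMEM with penicillin/fungizone and no gentamicin. Serial compound dilutions were added, with treatment starting 24 h post infection. Extracellular bacteria were removed by washes and 1 h 1% gentamicin. Cells were lysed with 1% Triton X-100 and luminescence read with n-decanal. Reduction in RLU versus untreated; INH 0.1 μM control.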

[11] = test system: Mycobacterium tuberculosis; assay: Antimycobacterial activity against Mycobacterium tuberculosis H37Rv expressing luciferase infected in mouse J774A1 cells assessed as inhibition of replication at 0.25 uM measured after 1 to 4 days by luminescence assay; format: functional; details: J774.A1; in short: as §3
[12] = test system: Mycobacterium tuberculosis; assay: Antimycobacterial activity against Mycobacterium tuberculosis H37Rv expressing luciferase infected in mouse J774A1 cells assessed as inhibition of replication at 0.50 uM measured after 1 to 4 days by luminescence assay; format: functional; details: J774.A1; in short: as §3
[13] = test system: Mycobacterium tuberculosis; assay: Antimycobacterial activity against Mycobacterium tuberculosis H37Rv expressing luciferase infected in mouse J774A1 cells assessed as inhibition of replication measured after 1 to 4 days by luminescence assay; format: functional, J774.A1; in short: as §3
[14] = Genotoxicity in mouse J774A1 cells assessed as DNA strand breaks at 0.25 to 50 uM after 24 hrs by Comet assay; format: toxicity, cell-based; details: j774.a1, 24 h
In short: (§4)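 J774 A.1 cells (100 000/well) were exposed to compound serial dilutions in DMEM + 10% FCS for 24 h at 37 °C, 5% CO2. Alkaline comet assay: cells embedded in low-melt agarose, lysed, electrophoresed 20 min at 300 mA, neutralized and stained with gel red. The % tail DNA of 200 nuclei was scored by fluorescence microscopy. Mann–Whitney U test.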

[15] = Selectivity index, ratio of IC50 for mouse J774A1 cells to MIC for Mycobacterium tuberculosis H37Rv expressing luciferase infected in mouse J774A1 cells; format: toxicity, cell-based, J774.A1; details: read-out: Selectivity Index
In short: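 SI = neutral red IC50 in J774 A.1 cells (24 h) divided by the intracellular MIC. The intracellular MIC came from luminescent H37Rv in infected J774 A.1 macrophages after 3 days of treatment starting 24 h post infection, with lysate luminescence measured using n-decanal.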

[16] = Genotoxicity in mouse J774A1 cells assessed as DNA strand breaks at 0.25 to 5 uM after 24 hrs by Comet assay; format: toxicity, cell-based; details: j774.a1, 24 h; in short: as §4

SMILES | MIC99 [1] [µM] | IC50 [2] [µM] | selectivity ratio [3] | further results
Cc1nc2c(c3c1C(=O)c1ccccc1C3=O)CCC(C)C2 (stereo not given) | 9.85 (≈ 2.87 µg/mL) | 25.7 | 2.61 | –
Cc1ccc2c3c(cnc2c1)C(=O)c1ccccc1C3=O | – | 3.21 | 15 | MIC [1]: 0.64 µM (≈ 0.175 µg/mL)
CC(C)(C)C1CCc2ncc3c(c2C1)C(=O)C1=C(C3=O)C2CCC1C2 (stereo not given) | 0.59 (≈ 0.198 µg/mL) | 51.4 | 87 | growth inhibition (GI) [4]: Active; MIC [5]: 1.05 µM (≈ 0.352 µg/mL); MIC [6]: 0.33 µM (≈ 0.111 µg/mL); MIC [7]: 0.69 µM (≈ 0.231 µg/mL); MIC [8]: 0.8 µM (≈ 0.268 µg/mL); Selectivity ratio [9]: 6; growth inhibition (GI) [10]: inactive; inhibition at 0.25 µM [11]: 43.8%; inhibition at 0.5 µM [12]: 52.6%; MIC [13]: 2.48 µM (≈ 0.832 µg/mL); Activity [14]: Non-toxic; selectivity ratio [15]: 20.7
CC1CCc2ncc3c(c2C1)C(=O)c1ccccc1C3=O (stereo not given) | 9.61 (≈ 2.67 µg/mL) | 1.31 | 0.14 | –
Cc1nc2c(c3c1C(=O)c1ccccc1C3=O)CCCC2C (stereo not given) | 17.7 (≈ 5.15 µg/mL) | 30.8 | 1.74 | –
Cc1nc2c(c3c1C(=O)c1ccccc1C3=O)CCCC2 | 17.8 (≈ 4.93 µg/mL) | 10.9 | 0.61 | –
CCOC(=O)C1CCc2ncc3c(c2C1)C(=O)C1=C(C3=O)C2CCC1CC2 (stereo not given) | 0.26 (≈ 0.095 µg/mL) | 49.8 | 191 | growth inhibition (GI) [4]: Active; MIC [5]: 0.65 µM (≈ 0.238 µg/mL); MIC [6]: 0.16 µM (≈ 0.0585 µg/mL); MIC [7]: 0.21 µM (≈ 0.0767 µg/mL); MIC [8]: 0.37 µM (≈ 0.135 µg/mL); Selectivity ratio [9]: 10; growth inhibition (GI) [10]: inactive; inhibition at 0.25 µM [11]: 55.8%; inhibition at 0.5 µM [12]: 94.3%; MIC [13]: 2.41 µM (≈ 0.881 µg/mL); Activity [14]: Non-toxic; selectivity ratio [15]: 79.3
O=C1c2ccccc2C(=O)c2c1cnc1c2CCCC1 | 9.88 (≈ 2.6 µg/mL) | 7.34 | 0.74 | –
CC1CCCc2c1ncc1c2C(=O)c2ccccc2C1=O (stereo not given) | 14.4 (≈ 4 µg/mL) | 14.9 | 1.03 | –
CC(C)(C)C1CCc2ncc3c(c2C1)C(=O)c1ccccc1C3=O (stereo not given) | 9.64 (≈ 3.08 µg/mL) | 11.5 | 1.19 | –
CC1CCc2c(ncc3c2C(=O)c2ccccc2C3=O)C1 (stereo not given) | 5.3 (≈ 1.47 µg/mL) | 8.13 | 1.53 | –
CC(C)(C)C1CCc2ncc3c(c2C1)C(=O)C1=C(C3=O)C2CCC1O2 (stereo not given) | 7.21 (≈ 2.43 µg/mL) | 53.2 | 7.38 | –
NNC(=O)c1ccncc1 [ISONIAZID] | 0.13 (≈ 0.0178 µg/mL) | > 100 | > 769 | MIC [6]: 0.09 µM (≈ 0.0123 µg/mL); MIC [7]: 0.99 µM (≈ 0.136 µg/mL); MIC [8]: 0.76 µM (≈ 0.104 µg/mL)
CO[C@H]1/C=C/O[C@@]2(C)Oc3c(C)c(O)c4c(O)c(c(/C=N/N5CCN(C)CC5)c(O)c4c3C2=O)NC(=O)/C(C)=C\C=C\[C@H](C)[C@H](O)[C@@H](C)[C@@H](O)[C@@H](C)[C@H](OC(C)=O)[C@@H]1C [RIFAMPIN] | 0.19 (≈ 0.156 µg/mL) | > 100 | > 526 | –
CCOC(=O)C1CCc2ncc3c(c2C1)C(=O)C1=C(C3=O)C2CCC1C2 (stereo not given) | 0.22 (≈ 0.0773 µg/mL) | 8.49 | 38.6 | growth inhibition (GI) [4]: Active; MIC [5]: 0.66 µM (≈ 0.232 µg/mL); MIC [6]: 0.14 µM (≈ 0.0492 µg/mL); MIC [7]: 0.44 µM (≈ 0.155 µg/mL); MIC [8]: 1.22 µM (≈ 0.429 µg/mL); Selectivity ratio [9]: 50; growth inhibition (GI) [10]: inactive; inhibition at 0.25 µM [11]: 63.9%; inhibition at 0.5 µM [12]: 86.7%; MIC [13]: 2.38 µM (≈ 0.836 µg/mL); Activity [16]: Non-toxic; selectivity ratio [15]: 10.8
CC(C)(C)C1CCc2ncc3c(c2C1)C(=O)C1=C(C3=O)C2CCC1CC2 (stereo not given) | 8.56 (≈ 2.99 µg/mL) | 22.9 | 2.68 | –
CC(C)(C)OC(=O)N1CCc2ncc3c(c2C1)C(=O)C1=C(C3=O)C2CCC1C2 (stereo not given) | 12.9 (≈ 4.9 µg/mL) | 7.33 | 0.57 | –
